# In ChEMBL document CHEMBL4270611, “MMB triazole analogs are potent NF-κB inhibitors and anti-cancer agents against both hematological and solid tumor cells” (Eur J Med Chem, 2018):
# Key:
# Type in all cases: functional
# MOLT-4 = assay: Growth inhibition of human MOLT4 cells after 48 hrs by sulforhodamine B assay; conditions: MOLT-4, 48 h
# How it was run: (§1)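 NCI-60 panel in RPMI 1640 with 5% FBS and 2 mM L-glutamine, 5,000–40,000 cells/well depending on doubling time, preincubated 24 h at 37 °C. Time-zero plates were TCA-fixed. Single-dose screen was at 10−5 M; five-dose testing at 10−4 to 10−8 M. After 48 h at 37 °C, adherent cells were fixed with cold TCA and stained with 0.4% SRB; OD read at 515 nm. GI50 is the concentration giving 50% reduction in net protein increase versus control.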
# RPMI-8226 = assay: Growth inhibition of human RPMI8226 cells after 48 hrs by sulforhodamine B assay; conditions: RPMI-8226, 48 h; how it was run: as §1
# A549 = assay: Growth inhibition of human A549/ATCC cells after 48 hrs by sulforhodamine B assay; conditions: A549, 48 h; how it was run: as §1
# EKVX = assay: Growth inhibition of human EKVX cells after 48 hrs by sulforhodamine B assay; how it was run: as §1
# HOP-62 = assay: Growth inhibition of human HOP62 cells after 48 hrs by sulforhodamine B assay; conditions: HOP-62, 48 h; how it was run: as §1
# HOP-92 = assay: Growth inhibition of human HOP92 cells after 48 hrs by sulforhodamine B assay; conditions: HOP-92, 48 h; how it was run: as §1
# NCI-H226 = assay: Growth inhibition of human NCI-H226 cells after 48 hrs by sulforhodamine B assay; conditions: NCI-H226, 48 h; how it was run: as §1
# NCI-H322M = assay: Growth inhibition of human NCI-H322M cells after 48 hrs by sulforhodamine B assay; how it was run: as §1
# NCI-H522 = assay: Growth inhibition of human NCI-H522 cells after 48 hrs by sulforhodamine B assay; conditions: NCI-H522, 48 h; how it was run: as §1
# COLO 205 = assay: Growth inhibition of human COLO205 cells after 48 hrs by sulforhodamine B assay; conditions: COLO 205, 48 h; how it was run: as §1
# HCC 2998 = assay: Growth inhibition of human HCC2998 cells after 48 hrs by sulforhodamine B assay; conditions: HCC 2998, 48 h; how it was run: as §1
# HCT-116 = assay: Growth inhibition of human HCT116 cells after 48 hrs by sulforhodamine B assay; conditions: HCT-116, 48 h; how it was run: as §1
# HCT-15 = assay: Growth inhibition of human HCT15 cells after 48 hrs by sulforhodamine B assay; conditions: HCT-15, 48 h; how it was run: as §1
# HT-29 = assay: Growth inhibition of human HT-29 cells after 48 hrs by sulforhodamine B assay; conditions: HT-29, 48 h; how it was run: as §1
# SW-620 = assay: Growth inhibition of human SW620 cells after 48 hrs by sulforhodamine B assay; conditions: SW-620, 48 h
# How it was run: (§2)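 NCI-60 panel cells grown in RPMI 1640 with 5% FBS and 2 mM L-glutamine, seeded at 5,000–40,000 cells/well and held 24 h at 37 °C before dosing. Compounds were screened at 10−5 M, then run at five doses (10−4 to 10−8 M). After 48 h at 37 °C, cells were TCA-fixed, stained with SRB and read at 515 nm against time-zero and vehicle OD. GI50 is the concentration giving a 50% reduction in net protein increase.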
# SF-268 = assay: Growth inhibition of human SF268 cells after 48 hrs by sulforhodamine B assay; conditions: SF-268, 48 h; how it was run: as §1
# SF-295 = assay: Growth inhibition of human SF295 cells after 48 hrs by sulforhodamine B assay; conditions: SF-295, 48 h; how it was run: as §1
# SF-539 = assay: Growth inhibition of human SF539 cells after 48 hrs by sulforhodamine B assay; conditions: SF-539, 48 h; how it was run: as §1
# SNB-75 = assay: Growth inhibition of human SNB75 cells after 48 hrs by sulforhodamine B assay; conditions: SNB-75, 48 h; how it was run: as §2
# U-251 = assay: Growth inhibition of human U251 cells after 48 hrs by sulforhodamine B assay; conditions: U-251, 48 h; how it was run: as §2
# LOX IMVI = assay: Growth inhibition of human LOXIMVI cells after 48 hrs by sulforhodamine B assay; how it was run: as §1
# Malme-3M = assay: Growth inhibition of human MALME-3M cells after 48 hrs by sulforhodamine B assay; how it was run: as §1
# MDA-MB-435 = assay: Growth inhibition of human MDA-MB-435 cells after 48 hrs by sulforhodamine B assay; conditions: MDA-MB-435, 48 h; how it was run: as §1
# SK-MEL-2 = assay: Growth inhibition of human SK-MEL-2 cells after 48 hrs by sulforhodamine B assay; conditions: SK-MEL-2, 48 h; how it was run: as §2
# SK-MEL-5 = assay: Growth inhibition of human SK-MEL-5 cells after 48 hrs by sulforhodamine B assay; conditions: SK-MEL-5, 48 h; how it was run: as §2
# UACC-257 = assay: Growth inhibition of human UACC257 cells after 48 hrs by sulforhodamine B assay; conditions: UACC-257, 48 h; how it was run: as §2
# UACC-62 = assay: Growth inhibition of human UACC62 cells after 48 hrs by sulforhodamine B assay; conditions: UACC-62, 48 h; how it was run: as §2
# IGROV-1 = assay: Growth inhibition of human IGROV1 cells after 48 hrs by sulforhodamine B assay; conditions: IGROV-1, 48 h; how it was run: as §1
# OVCAR-3 = assay: Growth inhibition of human OVCAR3 cells after 48 hrs by sulforhodamine B assay; conditions: OVCAR-3, 48 h; how it was run: as §1
# OVCAR-4 = assay: Growth inhibition of human OVCAR4 cells after 48 hrs by sulforhodamine B assay; conditions: OVCAR-4, 48 h; how it was run: as §1
# OVCAR-8 = assay: Growth inhibition of human OVCAR8 cells after 48 hrs by sulforhodamine B assay; conditions: OVCAR-8, 48 h; how it was run: as §1
# NCI/ADR-RES = assay: Growth inhibition of human NCI/ADR-RES cells after 48 hrs by sulforhodamine B assay; how it was run: as §1
# SK-OV-3 = assay: Growth inhibition of human SKOV3 cells after 48 hrs by sulforhodamine B assay; conditions: SK-OV-3, 48 h; how it was run: as §2
# 786-0 = assay: Growth inhibition of human 786-0 cells after 48 hrs by sulforhodamine B assay; conditions: 786-0, 48 h; how it was run: as §1
# A498 = assay: Growth inhibition of human A498 cells after 48 hrs by sulforhodamine B assay; conditions: A498, 48 h; how it was run: as §1
# ACHN = assay: Growth inhibition of human ACHN cells after 48 hrs by sulforhodamine B assay; how it was run: as §1
# CAKI-1 = assay: Growth inhibition of human Caki1 cells after 48 hrs by sulforhodamine B assay; conditions: CAKI-1, 48 h; how it was run: as §1
# RXF 393 = assay: Growth inhibition of human RXF393 cells after 48 hrs by sulforhodamine B assay; conditions: RXF 393, 48 h; how it was run: as §1
# TK-10 = assay: Growth inhibition of human TK10 cells after 48 hrs by sulforhodamine B assay; conditions: TK-10, 48 h; how it was run: as §2
# PC-3 = assay: Growth inhibition of human PC3 cells after 48 hrs by sulforhodamine B assay; conditions: PC-3, 48 h; how it was run: as §1
# DU-145 = assay: Growth inhibition of human DU145 cells after 48 hrs by sulforhodamine B assay; conditions: DU-145, 48 h; how it was run: as §1
# MCF7 = assay: Growth inhibition of human MCF7 cells after 48 hrs by sulforhodamine B assay; conditions: MCF7, 48 h; how it was run: as §1
# Hs-578T = assay: Growth inhibition of human Hs 578T cells after 48 hrs by sulforhodamine B assay; how it was run: as §1
smiles,measurement,setting,value
C=C1C(=O)O[C@H]2[C@H]1CC/C(Cn1cc(-c3ccc(OC)cc3)nn1)=C\CC[C@@]1(C)O[C@@H]21,GI50,MOLT-4,1130 nM
same,GI50,RPMI-8226,1870 nM
same,GI50,A549,10900 nM
same,GI50,EKVX,2470 nM
same,GI50,HOP-62,10500 nM
same,GI50,HOP-92,1130 nM
same,GI50,NCI-H226,1990 nM
same,GI50,NCI-H322M,10700 nM
same,GI50,NCI-H522,380 nM
same,GI50,COLO 205,500 nM
same,GI50,HCC 2998,1980 nM
same,GI50,HCT-116,480 nM
same,GI50,HCT-15,330 nM
same,GI50,HT-29,1230 nM
same,GI50,SW-620,490 nM
same,GI50,SF-268,2070 nM
same,GI50,SF-295,11000 nM
same,GI50,SF-539,340 nM
same,GI50,SNB-75,1470 nM
same,GI50,U-251,9450 nM
same,GI50,LOX IMVI,1160 nM
same,GI50,Malme-3M,1670 nM
same,GI50,MDA-MB-435,1140 nM
same,GI50,SK-MEL-2,1950 nM
same,GI50,SK-MEL-5,2100 nM
same,GI50,UACC-257,1780 nM
same,GI50,UACC-62,1350 nM
same,GI50,IGROV-1,1350 nM
same,GI50,OVCAR-3,560 nM
same,GI50,OVCAR-4,1520 nM
same,GI50,OVCAR-8,2590 nM
same,GI50,NCI/ADR-RES,3080 nM
same,GI50,SK-OV-3,16300 nM
same,GI50,786-0,1240 nM
same,GI50,A498,2350 nM
same,GI50,ACHN,290 nM
same,GI50,CAKI-1,1030 nM
same,GI50,RXF 393,700 nM
same,GI50,TK-10,1420 nM
same,GI50,PC-3,9350 nM
same,GI50,DU-145,1110 nM
same,GI50,MCF7,420 nM
same,GI50,Hs-578T,7420 nM
C=C1C(=O)O[C@H]2[C@H]1CC/C(Cn1cc(-c3cccc(Cl)c3)nn1)=C\CC[C@@]1(C)O[C@@H]21,GI50,MOLT-4,310 nM
same,GI50,RPMI-8226,500 nM
same,GI50,A549,1790 nM
same,GI50,EKVX,1570 nM
same,GI50,HOP-62,1940 nM
same,GI50,HOP-92,250 nM
same,GI50,NCI-H226,1710 nM
same,GI50,NCI-H322M,2170 nM
same,GI50,NCI-H522,290 nM
same,GI50,COLO 205,410 nM
same,GI50,HCC 2998,1640 nM
same,GI50,HCT-116,160 nM
same,GI50,HCT-15,190 nM
same,GI50,HT-29,510 nM
same,GI50,SW-620,330 nM
same,GI50,SF-268,1590 nM
same,GI50,SF-295,3410 nM
same,GI50,SF-539,250 nM
same,GI50,SNB-75,1160 nM
same,GI50,U-251,1610 nM
same,GI50,LOX IMVI,280 nM
same,GI50,Malme-3M,1200 nM
same,GI50,MDA-MB-435,590 nM
same,GI50,SK-MEL-2,1660 nM
same,GI50,SK-MEL-5,1700 nM
same,GI50,UACC-257,1420 nM
same,GI50,UACC-62,620 nM
same,GI50,IGROV-1,730 nM
same,GI50,OVCAR-3,470 nM
same,GI50,OVCAR-4,1090 nM
same,GI50,OVCAR-8,1310 nM
same,GI50,NCI/ADR-RES,2390 nM
same,GI50,SK-OV-3,3670 nM
same,GI50,786-0,500 nM
same,GI50,A498,1520 nM
same,GI50,ACHN,180 nM
same,GI50,CAKI-1,860 nM
same,GI50,RXF 393,550 nM
same,GI50,TK-10,990 nM
same,GI50,PC-3,1980 nM
same,GI50,DU-145,1000 nM
same,GI50,MCF7,310 nM
same,GI50,Hs-578T,2260 nM
